Measurements: ChEMBL document CHEMBL1123363, “(5-Amino-1,3-dimethyl-1H-pyrazol-4-yl)(2-fluorophenyl)methanones . A series of novel potential antipsychotic agents” (J Med Chem, 1986)
Blank lines part the entries; values can stand above or below the compound they belong to.

Columns and labels:
Rattus norvegicus [1] = experiment: Compound was tested for serum prolactin assay method in rats at 10 mg/kg dose after peroral administration; format: functional; conditions: route oral
In short: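 Seven-week-old male Sprague–Dawley rats, five per group, were dosed orally and killed by decapitation 1 h later. Serum prolactin from trunk blood was measured by radioimmunoassay with [125I]-PRL and expressed as % of control (mean ± SEM).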

[2] = molecular target: Beta-2 adrenergic receptor (Rattus norvegicus, UniProt P10608); experiment: Binding affinity against the beta-2 adrenergic receptor using [3H]- DHA
Sequence of Beta-2 adrenergic receptor (P10608 whole entry): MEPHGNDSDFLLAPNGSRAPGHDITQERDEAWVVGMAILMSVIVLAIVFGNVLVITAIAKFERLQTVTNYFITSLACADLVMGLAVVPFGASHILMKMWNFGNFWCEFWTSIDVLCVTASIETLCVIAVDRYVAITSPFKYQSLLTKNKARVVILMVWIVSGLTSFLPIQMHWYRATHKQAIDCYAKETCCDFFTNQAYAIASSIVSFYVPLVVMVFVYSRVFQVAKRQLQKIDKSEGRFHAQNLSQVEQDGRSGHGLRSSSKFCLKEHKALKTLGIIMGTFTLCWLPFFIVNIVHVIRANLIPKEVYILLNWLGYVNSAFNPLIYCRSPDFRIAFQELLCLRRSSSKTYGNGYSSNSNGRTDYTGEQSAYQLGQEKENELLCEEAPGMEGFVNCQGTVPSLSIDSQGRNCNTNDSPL
In short: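 β2 sites in rat cerebellum membranes (male Long-Evans, 150–250 g) with [3H]dihydroalprenolol at 0.5 nM final. (-)-Alprenolol at 1 μM final defined the reference. IC50 from four or five concentrations by nonlinear curve fit.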

[3] = molecular target: T1, Serotonin 2 (5-HT2) receptor (Rattus norvegicus, UniProt P30994+P08909+P14842); experiment: Binding affinity towards 5-hydroxytryptamine 2 receptor using [3H]- spiroperidol; format: protein assay
In short: (§1)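 Serotonin-2 sites in rat cerebral cortex membranes (male Long-Evans, 150–250 g) with [3H]spiroperidol at 0.2 nM final. (+)-Butaclamol at 1.0 μM final was the reference. IC50 from four or five concentrations by nonlinear curve fitting.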

[4] = molecular target: T2, Adrenergic receptor alpha-2 (Rattus norvegicus, UniProt P22086+P19328+P22909); experiment: Binding affinity against the alpha-2 adrenergic receptor using [3H]- clonidine; format: protein assay
T2 sequence (P22086 whole entry): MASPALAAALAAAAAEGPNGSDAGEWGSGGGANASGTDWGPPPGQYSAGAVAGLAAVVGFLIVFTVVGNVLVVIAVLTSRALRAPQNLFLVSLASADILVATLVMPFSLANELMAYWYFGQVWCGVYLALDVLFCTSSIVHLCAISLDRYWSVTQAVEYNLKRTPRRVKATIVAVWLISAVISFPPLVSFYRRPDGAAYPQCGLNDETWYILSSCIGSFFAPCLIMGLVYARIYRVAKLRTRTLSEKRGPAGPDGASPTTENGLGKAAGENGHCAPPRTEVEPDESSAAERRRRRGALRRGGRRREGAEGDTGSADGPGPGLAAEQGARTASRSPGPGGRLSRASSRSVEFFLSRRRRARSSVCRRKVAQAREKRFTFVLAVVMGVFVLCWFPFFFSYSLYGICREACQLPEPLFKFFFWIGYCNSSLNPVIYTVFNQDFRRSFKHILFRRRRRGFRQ
T2 sequence (P19328 whole entry): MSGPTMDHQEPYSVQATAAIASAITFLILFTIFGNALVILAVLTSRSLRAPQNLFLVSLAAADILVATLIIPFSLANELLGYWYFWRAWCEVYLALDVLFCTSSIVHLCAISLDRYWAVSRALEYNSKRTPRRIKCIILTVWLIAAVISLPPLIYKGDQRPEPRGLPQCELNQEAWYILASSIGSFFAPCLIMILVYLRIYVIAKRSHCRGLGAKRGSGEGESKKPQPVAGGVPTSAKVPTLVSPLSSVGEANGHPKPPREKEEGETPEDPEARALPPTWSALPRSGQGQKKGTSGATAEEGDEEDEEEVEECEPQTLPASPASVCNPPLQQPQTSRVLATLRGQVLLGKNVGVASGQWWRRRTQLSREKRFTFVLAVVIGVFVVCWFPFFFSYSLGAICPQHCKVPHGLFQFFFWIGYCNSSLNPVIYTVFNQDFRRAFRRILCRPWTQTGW
T2 sequence (P22909 whole entry): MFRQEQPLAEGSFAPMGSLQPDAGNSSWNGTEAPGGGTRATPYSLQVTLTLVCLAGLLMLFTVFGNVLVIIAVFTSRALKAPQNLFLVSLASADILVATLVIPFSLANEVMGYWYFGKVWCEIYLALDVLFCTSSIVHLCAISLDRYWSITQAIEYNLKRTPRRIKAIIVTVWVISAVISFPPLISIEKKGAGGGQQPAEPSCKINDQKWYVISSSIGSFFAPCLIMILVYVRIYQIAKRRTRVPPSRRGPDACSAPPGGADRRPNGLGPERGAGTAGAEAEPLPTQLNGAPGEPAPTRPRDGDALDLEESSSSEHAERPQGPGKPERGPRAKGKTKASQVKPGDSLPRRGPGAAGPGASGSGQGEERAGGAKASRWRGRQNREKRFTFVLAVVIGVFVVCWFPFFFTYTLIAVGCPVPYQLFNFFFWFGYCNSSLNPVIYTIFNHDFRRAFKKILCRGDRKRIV
In short: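 α2 sites in rat cerebral cortex membranes (male Long-Evans, 150–250 g) labelled with [3H]clonidine at 0.4 nM final. (-)-Norepinephrine at 10 μM final was the reference. IC50 from four or five concentrations by nonlinear fit.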

Rattus norvegicus [5] = organism: Rattus norvegicus; experiment: Effective dose required for inhibition of conditional avoidance in rats; format: functional
In short: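 Fasted male Wistar rats (150–250 g) were trained to jump to a platform at a buzzer to avoid grid shock (1.1 mA/s). After oral dosing they were tested every 20 min for 6 h over 19 trials, 10 rats per dose, each rat used once. Peak effect was the mean of the four consecutive trials with the largest effect, computed from response latency. ED50 read graphically from at least three doses.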

Mus musculus = experiment: Effective dose required for inhibition of locomotion/ataxia in mice administered intraperitoneally; format: functional; conditions: ip
In short: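 Male Swiss–Webster mice (20–30 g, unfasted), nine per dose in groups of three, dosed ip in 0.2% methocel (dose as parent compound) 1 h before testing. Ataxia was scored first on an inverted screen over 60 s as % of mice falling. […] ED50 from at least three doses.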

[6] = molecular target: T1, Serotonin 2 (5-HT2) receptor; experiment: Binding affinity towards 5-hydroxytryptamine 2 receptor in rat brain using [3H]spiroperidol; format: tissue-based; in short: as §1
Rattus norvegicus [7] = experiment: Compound was tested for its effect on norepinephrine turnover in rat at dose of 64 mg/kg ip; format: functional; conditions: route intraperitoneal
In short: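 Rats were given compound or vehicle ip 30 min before α-methyl-p-tyrosine (250 mg/kg ip) and killed 4 h later. Brain NE and DA were measured spectrofluorometrically, with at least five determinations per value, and expressed as % of vehicle-treated levels ± SEM.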

Adenosine receptor A1 = molecular target: T3, Adenosine receptor A1 (Rattus norvegicus, UniProt P25099); experiment: Binding affinity towards rat brain adenosine A1 receptor using [3H]- CHA
T3 sequence (P25099 whole entry): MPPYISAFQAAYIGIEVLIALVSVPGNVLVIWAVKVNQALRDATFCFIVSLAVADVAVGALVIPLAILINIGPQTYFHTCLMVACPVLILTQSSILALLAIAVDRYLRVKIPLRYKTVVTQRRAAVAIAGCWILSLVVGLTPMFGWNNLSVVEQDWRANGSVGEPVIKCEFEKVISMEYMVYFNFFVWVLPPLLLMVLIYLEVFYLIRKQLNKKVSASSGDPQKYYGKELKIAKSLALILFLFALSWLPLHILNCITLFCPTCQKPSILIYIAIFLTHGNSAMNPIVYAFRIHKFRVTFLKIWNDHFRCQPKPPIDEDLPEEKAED
In short: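 Adenosine A1 binding in membranes of rat whole brain minus brain stem and cerebellum (male Long-Evans, 150–250 g), using [3H]-CHA at 1.0 nM final. Theophylline at 1 mM final was the reference. IC50 from four or five concentrations by nonlinear fit.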

IC50 [2]: > 10 µM
IC50 [3]: > 10 µM
IC50 [4]: > 10 µM
SMILES: CCN(CC)CC(=O)Nc1c(C(=O)c2ccccc2F)c(C)nn1C
Control (Rattus norvegicus [1]): 52.9%

SMILES: Cc1nn(C)c(N)c1C(=O)c1ccccc1F
ED50 (Rattus norvegicus [5]): 18 mg/kg
ED50 (Mus musculus): 8 mg/kg

IC50 [6]: > 10 µM
IC50 (Adenosine receptor A1): > 10 µM
SMILES: Cc1nn(C)c(NC(=O)CNCCCN2CCCCC2C)c1C(=O)c1ccccc1F (centres undefined)
Control (Rattus norvegicus [7]): 102.8%
